Data on 38 variants can be found in the RNAGym collection of RNA variant scans (doi:10.1126/science.aae0568).

First the molecules themselves.
B1: tRNA (parent)
chain: GUUCCGUUGGCGUAAUGGUAACGCGUCUCCCUCCUAAGGAGAAGACUGCGGGUUCGAGUCCCGUACGGAACG

This sample holds only a part of the variants without activity.

The variants in the data set derive from B1. The experiment in a line: yeast fitness relative to wild type (ratio to wild type); higher = fitter; tRNA-Arg(CCU), competitive growth, 37 C, YPD. In short, it runs like this: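 Changes in genotype frequencies gave Darwinian fitness relative to wild type. Frequencies were read by 100-nucleotide paired-end sequencing of gene amplicons before and after pooled Saccharomyces cerevisiae strains, carrying tRNA-Arg(CCU) gene variants at the native locus, were competed in YPD at 37°C for 24 hours in six replicates. A genotype was kept only with ≥ 100 starting reads, and estimates < 0.5 were set to 0.5.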
For GUUCCGUUGCCGUAAUGGUUACGCGUUUUCCUCCUAAGGUGAAGACUGCGGGUUCGAGUCCCGUAUGGAACG, the yeast fitness was at most 0.5.
The value for GUUCCGUUGCCGUAAUGGUAGCGCGUCUCCCUCCUAAGGAGAAGACUGCGGGUUCUAGUCCCGUAAGGAACG was 0.727.
Take GUUCCGUUGCCGUCAUGGUAACGCGUCUCCCUCCUAAGGAGAAGACUGCGGGUUCGAGUCCUGUACGGAACG: the yeast fitness was 0.537.
To GUUCCGUUGCCGUAAUGGUAACGCGUCUCCCUCCUCAGGAGAAGACUGCGGGUUCGAGUCCCGUACGGAACG belongs 0.712; to GUUCCGUUGCCGUAAUGGUGACGUGUCUCCCUCCUAACGAGAAGACUGCGGGUUCCAGUCCCGUACGGAACG, 0.561; to GUUCCGUUGACGUAAUGGUAACGCGUCUCCCACCUAAGGAGAAGACUGUGGGUUCGAGUCCCGUACGGAACG, 0.577.
For the variant GUUCCGUUGCCGUUAUGGAAAUGCGUCUCCCUCCUGAGGAGAAGACUGCGGGUUCGAGUCCCGUACGGAACG, the yeast fitness is at most 0.5.
The value for GUUCCGUUGCCGUCAUGGUAUCGCGUCUCCUUCCUAAGGAGAAGACUGCGGGUUCGAGUCCCGUACGGAACG was 0.773.
To GUUCCGUUGACGUAAUGGUAACGCGUCUCCCUCCGAUGGAGAAGACUGCGGGUUCGAGUCCCGUACGGAACG belongs 0.551.
In the case of GUUCCGUUGCCGUAAUGGUUACGCGUCUCCCUCCUAAGGAGGAGACUGCGGGUUCGAGUGCCGUACGGAACG, the yeast fitness was at most 0.5.
The value for GUUCCGUUGCCGUAAUGGUAACGCGUCUCCCUCCUAAGGAGGAGACUGCGGGUUCGAGUCCCGUACGGAACG was 0.57; that for GUUCCGUUGCCGUAUUGGUAACGCGUCUGCCUCCUAAGGAGAAGAUUGCGCGUUCGAGUCCCGUGCGGAACG was at most 0.5; that for GUUCCGUUGCCGUAGUGGUAACGCGUCUCCCUCCAAAGGAGAAAACUGCGGGUUCGAGUCCCGUACGGCACG was at most 0.5.
To GUUCCGUUGCCGUUAUGGUAACGCGUCUCCCCCCUAAGGAGAAGACUGCGGGUUCGAGUCCUGUACGGAACG belongs at most 0.5; to GUUCCGUUGCCGUAAUGGUAGCGCGUCUACCUCCUAAGGAGAUGACUGCGGGUUAGAGUCCCGUACGGAACG, 0.651.
To GUUCCGUUGACGUAAUGGUAACGCGUCACCCUCCUAAGGAGUAGACUGCGGGUUCGAGUCCCGUACGGAACG belongs at most 0.5; to GUUCCGUUGCCGUCAUGGUAACGCGUCUCCCUCCUAAGGAGAAGACUGCGGGUUCGAAUCCCGUACGGAACG, at most 0.5; to GUUCCGUUGCCGUAAUGGUAACGCGUCUCCCUCCUAUGGAGAAGACUGCGGAUUCGAGUCCCGUACGGAACG, at most 0.5.
As for GUUCCGUUGCCGUAAUGGUAACGCGUCUCCCUCCUAUGGAGAAGACUGCGGAUUCGAGUCCCGUAUGGAACG, the yeast fitness is at most 0.5.
On to GUUCCGUUGCCGUACUGGUAACGUGUCUCCCUCCUAAGGAGAAGACUGCGGGUCCGAGUACAGUACGGAACG, for which the yeast fitness amounted to 0.585.
In the case of GUUCCGUUGCCGUAAUGGUACCGCGUCUCCCUCCUAAGGAGAAGACUGCGGGUUCGAGUCCCGUAGGGAACG, the yeast fitness is at most 0.5.
To GUUCCGUUGCCGUAAUGGUGACGUGUCUCCCUCCUAACGAGAAGACUGCGGGGUCGAGUCCCGUACGGAACG belongs at most 0.5; to GUUCCGUUGCCGUAAUGGUAACGCGUCUCCCUCCUAGGGAGAAGACUGCGGGUUCGAGUCCCGUACGGAACG, 0.656; to GUUCCGUUGCCGUUAUGGUAACGCGUCUCCCUCCUAAGGAGAAGACUGCGGGUUCGAGUCCUGUACGGAACG, 0.51.
To GUUCCGUUGCCGUCAUGGUAACGCGUAUGCCUCCUAAGGAGAAGACUGCGGGUUCGCGUCCCGUUCGGAACG belongs at most 0.5; to GUUCCGUUGACGUAAUGGUAACGCGUCUCCCUCCUAAGGAGAAGACUGCGGGUUCGAGUCCCGAACGGAACG, 0.73.
To GUUCCGUUGACGUAAUGGUAACGCGUCUCCCUCCGAAGGAGAGGAUUGCGGGUUCGAGUCCCGUACGGAACG belongs 0.587; to GUUCCGUUGACGUAAUGGUAACGCGUCUCCCCCCUAAGGAGAAGACUGCGGGUUCGGGUCCCGUACGGAACG, at most 0.5.
Take GUUCCGUUGCCGUUAUGGAAAUGCGUCUCCCUCCUAAGGAGAAGACUGCGGGUUCGAGUCCAGUACGGAACG: the yeast fitness is at most 0.5.
To GUUCCGUUGCCGUAGUGGUAACGCGUGUCCCUCCUAAGGAGAAGACUGCGGGUUCGAGUCCCGUACGGAACG belongs 0.695; to GUUCCGUUGACGUAAUGGUAACGCGUCUCCCUCCAAAGGAGAAGACUGCGGGUUCGAGUCCCCUACGGAACG, at most 0.5; to GUUCCGUUGCCGUAAUGGUGACGCGUCUCCCUCCUAAGGAGAGGAUUGCGGGUUCGAGUCCCGUACGGAACG, at most 0.5.
Regarding GUUCCGUUGCCGUAUUGGUAACGCGUCUCCCUACUUAGGAGAAGACUGCGGGUUCGAGUCCUGUACGGAACG, the yeast fitness is at most 0.5.
To GUUCCGUUGCCGUAAUGGUAACGCGUCUCCCUCCUAAGGAGCGGACUGCGGGUUCGAGUCCCGUACGGAACG belongs at most 0.5; to GUUCCGUUGCCGUAAUGGUAACGCGUCUCCCUCCUGAGGAAAAGACUGCGGGUUCGAGUCCCGUACGGAACG, at most 0.5.
Consider GUUCCGUUGCCGUGAUGGUAACGCGACUCCCUCCUAAGGAGAAGACUGUGGGUUCGAGUCCCGUUCGGAACG, for which the yeast fitness is at most 0.5.
To GUUCCGUUGACGUAAUGGUAACGCGUCACCCUCCUAAGGAGAAGACUGCGGGUUCGAGACCCGUACGGAACG belongs at most 0.5.
The value for GUUCCGUUGCCGUAAUGGUAACGCGUCUCCCUCCUUAGGAGAAGACUGCGGGAUCGAGUACCGUACGGAACG was 0.548.
